Screening results as filed in PubChem.
MITF TRPM1 HTS – increases MITF-driven TRPM1 promoter luciferase signal | SK-MEL-5 TRPM1-promoter luciferase, 24 h; % of positive control, neutral wells = 0 | activation, % at 12.5 µM | actives 0.75% (n = 300,000) | AID 588334;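 active = mean activation of at least 80% with every replicate also reaching 80%; inconclusive = mean reaches 80% but some replicate falls short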
Wnt bcat act – Wnt/beta-catenin pathway activation; Wnt/beta-catenin reporter cell assay, activator, plate reader; activation, % at 9.35 µM; actives 1.2% (n = 300,000); AID 743398; in the data active = activation above about 30%, passing the limit was not always enough; inconclusive = no clear call, values can overlap the other calls
Cneo AK release – causes C. neoformans cell lysis; lysis activity, % at 15 µM; actives 0.2% (n = 360,000); adenylate kinase release luminescence, 4 h; normalised: neutral wells 0, clomiphene wells 100;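 active = mean lysis activity across replicates of at least 80%, whatever share of replicates individually reach that level; inactive = mean lysis activity below 80%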
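Signal: Adenylate kinase release luminescence | Assay system: Log-phase Cryptococcus neoformans yeast cells | Input: Cells at 5 × 10^6 per mL | Buffer or medium: Fresh YPD growth medium | Compound: Single dose | Schedule: Static 4 h at 37 °C with compound, 1 h detection | Controls: Clomiphene | Read-out: Luminescence rise reflecting yeast cell lysis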
PGC1a acetyl inh – lowers PGC1a acetylation signal in U2OS cells; AlphaScreen anti-acetyl-lysine; with virally co-expressed GCN5 acetyltransferase; inhibition, % at 15.6 µM; actives 0.17% (n = 350,000);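 active = every replicate shows inhibition of at least 40%; inconclusive = mean inhibition at least 40% but some replicate below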
Large screens that a line does not name were inactive. The list is not random: actives were taken first. Their share in the collection is about 1.5%.

Cc1c(C(=O)c2ccccc2)oc2ccc3ccccc3c12	Wnt bcat act 50.0 (no result: MITF TRPM1 HTS)
CS(=O)(=O)N1CC2(C1)[C@@H](c1ccccc1)[C@@H](CO)N2CC1CC1	none (no result: MITF TRPM1 HTS, Wnt bcat act, Cneo AK release)
C[C@@H]1CN([C@@H](C)CO)C(=O)c2cc(C#CC3(O)CCCC3)cnc2O[C@H]1CN(C)Cc1ccccc1	none (no result: MITF TRPM1 HTS, Wnt bcat act)
COC(=O)c1ccc2c(c1)C(=O)/C(=C/c1ccc(O)cc1)O2	none
O=C(C[C@@H]1CC[C@H]2[C@@H](COC[C@@H](O)CN2Cc2cc(F)ccc2F)O1)NCc1ccccc1	none (no result: MITF TRPM1 HTS, Wnt bcat act)
Cc1ccc(S(=O)(=O)Nc2ccc3c(c2)C(=O)N([C@@H](C)CO)C[C@@H](C)[C@@H](CN(C)C(=O)Nc2ccc4c(c2)OCO4)OCCCC[C@@H](C)O3)cc1	none (no result: MITF TRPM1 HTS, Wnt bcat act)
COc1ccc(NC(=O)Nc2cccc3c2O[C@H](CN(C)C(=O)NC(C)C)[C@H](C)CN([C@@H](C)CO)C3=O)cc1	none (no result: MITF TRPM1 HTS, Wnt bcat act)
CCOc1ccc2oc(C(=O)Nc3cc(C)ccn3)c(C)c2c1	MITF TRPM1 HTS inconclusive, Wnt bcat act 42 (no result: PGC1a acetyl inh)
Cc1cc(C[n+]2cc(Cl)ccc2N)c2ncccc2c1	none
CC(=O)N1CCc2c(sc(NC(=O)c3ccc([N+](=O)[O-])o3)c2C#N)C1	Wnt bcat act 67
COc1ccc(NC(=O)Nc2nnc(-c3ccccc3F)s2)cc1	none (no result: Cneo AK release, PGC1a acetyl inh)
CC(=O)N1N=C(c2ccc(C)cc2)OC1c1ccc(Br)cc1 (configuration not stated)	MITF TRPM1 HTS 89.9 (no result: Cneo AK release)
NC(N)=Nc1nc(C2COc3ccccc3O2)cs1 (configuration not stated)	Wnt bcat act 53.0 (no result: Cneo AK release, PGC1a acetyl inh)
Cc1ccc(S(=O)(=O)N(C)C[C@H]2Oc3cc(C#Cc4ccncc4)ccc3S(=O)(=O)N([C@@H](C)CO)C[C@@H]2C)cc1	none (no result: MITF TRPM1 HTS, Wnt bcat act)
Cn1nnc2cc(C(=O)Nc3ccc(Cl)cc3)ccc21	none (no result: Cneo AK release, PGC1a acetyl inh)
C[C@H](CO)N1C[C@H](C)[C@@H](CN(C)C(=O)c2ccccc2)OCCCC[C@H](C)Oc2ccc(NC(=O)c3ccncc3)cc2C1=O	none (no result: MITF TRPM1 HTS, Wnt bcat act)
Cc1ccc(NC(=O)CSc2nccn2Cc2ccco2)c(C)c1	Wnt bcat act 37 (no result: PGC1a acetyl inh)
CN1C(=O)c2cc(NC(=O)Nc3cccc(Cl)c3)ccc2OC[C@@H]2O[C@H](CC(=O)O)CC[C@H]21	none (no result: MITF TRPM1 HTS, Wnt bcat act)
COc1cccc2c1C(CO)N1C(C#N)C3CC(C(=O)O)C(C1C2)N3C (configuration not stated)	PGC1a acetyl inh 66
C[C@H]1CN([C@@H](C)CO)C(=O)c2cc(C3=CCCC3)cnc2O[C@H]1CN(C)C(=O)C1CC1	none (no result: MITF TRPM1 HTS, Wnt bcat act, Cneo AK release)
Cc1[nH]c2ccccc2c1/C=C/c1nc2ccccc2c(=O)[nH]1	MITF TRPM1 HTS 93
CCNC(=O)Nc1ccc2c(c1)C(=O)N(C)[C@@H]1CC[C@H](CC(=O)NCC3CC3)O[C@@H]1CO2	none (no result: MITF TRPM1 HTS, Wnt bcat act)
CCN(CC(=O)NCc1ccc(Cl)cc1)C(=O)CSc1cc(C)ccc1C	none
C#CCSc1nnc(-c2ccc(OC)cc2)o1	Wnt bcat act 38
CCCC(=O)Nc1ccc2c(c1)OC[C@@H](C)N(Cc1cncnc1)C[C@@H](C)[C@@H](OC)CN(C)C2=O	Cneo AK release 94 (no result: MITF TRPM1 HTS, Wnt bcat act)
Cc1ccc(-n2nnc(-c3nccs3)n2)cc1	none
Cc1cc(O)c(N=Nc2ccc(C(=O)O)cc2)cc1C	PGC1a acetyl inh 50
COc1cc(C)ccc1OCCCOc1ccccc1Cl	MITF TRPM1 HTS 126.4 (no result: Wnt bcat act)
C[C@H]1CN([C@@H](C)CO)C(=O)Cc2cc(NC(=O)Cc3cn(C)c4ccccc34)ccc2O[C@H]1CN(C)C	none (no result: MITF TRPM1 HTS, Wnt bcat act)
Cn1cnc(S(=O)(=O)N2CCCCN3[C@@H](CO)[C@@H](c4ccc(C#CC5CC5)cc4)[C@@H]3C2)c1	none (no result: MITF TRPM1 HTS, Wnt bcat act)
CCCC#Cc1ccc2c(c1)O[C@H](CN(C)CCC)[C@H](C)CN([C@@H](C)CO)S2(=O)=O	Cneo AK release 103 (no result: MITF TRPM1 HTS, Wnt bcat act)
COc1ccc(-c2cnc3c(c2)C(=O)N([C@H](C)CO)C[C@H](C)[C@H](CN(C)Cc2ccc(F)cc2)O3)cc1	Cneo AK release 98.0 (no result: MITF TRPM1 HTS, Wnt bcat act)
O=c1/c(=C\c2ccc(F)cc2)sc2n1CCCN=2	Wnt bcat act 53 (no result: Cneo AK release)
CCCCOc1ccc(C(=O)Nc2ccc3c(c2)OCO3)cc1	Wnt bcat act 35 (no result: Cneo AK release, PGC1a acetyl inh)
CC(=O)c1sc(NC(=O)C2(F)C(F)(F)C(F)(F)C(F)(F)C(F)(F)C2(F)F)nc1C	Cneo AK release 136.5
